≈ marks a conversion by molar mass, not a printed value.
test system: Mycobacterium tuberculosis; assay: Antitubercular activity against Mycobacterium tuberculosis H37Rv after 4 days by microplate alamar blue assay; type: functional; settings: 96 h
Method in brief: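 M. tuberculosis H37Rv (ATCC 27294) in BACTEC 12B medium by MABA; 10 twofold dilutions, usually 100 to 0.19 µg/mL; final titer as printed; 37 °C, Alamar Blue added from day 4 once control wells turned pink, read 24 h later (ex 530/em 590 nm). MIC: lowest concentration giving 90% fluorescence reduction vs controls, taken as IC90 from dose-response curve fit.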

Point of comparison: `Cc1ccc2c(c1)/C(=N/NC(=S)Nc1ccc(Cl)cc1)C(=O)N2`, IC90 3.57 µg/mL (≈ 10.3 µM). Against it:
- Cc1ccc2c(c1)/C(=N/NC(=S)Nc1ccccc1)C(=O)N2C — higher, > 100 µg/mL
- CN1C(=O)/C(=N\NC(=S)Nc2ccc(F)cc2)c2cc(OC(F)(F)F)ccc21 — higher, > 100 µg/mL
- Cc1ccc2c(c1)/C(=N/NC(=S)Nc1ccc(F)cc1)C(=O)N2 — 2.2-fold lower, 1.59 µg/mL (≈ 4.83 µM)
- O=C1/C(=N\NC(=S)Nc2ccc(F)cc2)c2cc(OC(F)(F)F)ccc2N1CN1CCOCC1 — within 1.5-fold, 3.06 µg/mL (≈ 6.15 µM)
- CN1C(=O)/C(=N\NC(=S)NCc2ccccc2)c2cc(OC(F)(F)F)ccc21 — higher, > 100 µg/mL
- O=C1Nc2ccc(OC(F)(F)F)cc2/C1=N/NC(=S)Nc1ccc([N+](=O)[O-])cc1 — higher, > 100 µg/mL
- CCCCNC(=S)N/N=C1\C(=O)N(CN2CCOCC2)c2ccc(OC(F)(F)F)cc21 — higher, > 100 µg/mL
- Cc1ccc2c(c1)/C(=N/NC(=S)Nc1ccc([N+](=O)[O-])cc1)C(=O)N2C — higher, > 100 µg/mL
- Cc1ccc2c(c1)/C(=N/NC(=S)Nc1ccccc1Br)C(=O)N2 — higher, > 100 µg/mL
- CCNC(=S)N/N=C1\C(=O)N(CN2CCOCC2)c2ccc(OC(F)(F)F)cc21 — higher, > 100 µg/mL
- O=C1/C(=N\NC(=S)Nc2ccccc2)c2cc(OC(F)(F)F)ccc2N1CN1CCOCC1 — higher, > 100 µg/mL
- O=C1Nc2ccc(OC(F)(F)F)cc2/C1=N/NC(=S)Nc1ccccc1 — higher, > 100 µg/mL
- CN1C(=O)/C(=N\NC(=S)Nc2ccccc2)c2cc(OC(F)(F)F)ccc21 — higher, > 100 µg/mL
- CNC(=S)N/N=C1\C(=O)N(CN2CCOCC2)c2ccc(OC(F)(F)F)cc21 — higher, > 100 µg/mL
- CCCCNC(=S)N/N=C1\C(=O)Nc2ccc(OC(F)(F)F)cc21 — higher, > 100 µg/mL
- Cc1ccc(NC(=S)N/N=C2\C(=O)Nc3ccc(C)cc32)cc1 — higher, > 100 µg/mL
- O=C1/C(=N\NC(=S)NCc2ccccc2)c2cc(OC(F)(F)F)ccc2N1CN1CCOCC1 — higher, > 100 µg/mL
- O=C1Nc2ccc(OC(F)(F)F)cc2/C1=N/NC(=S)NC1CCCCC1 — higher, > 100 µg/mL
- O=C1Nc2ccc(OC(F)(F)F)cc2/C1=N/NC(=S)NCc1ccccc1 — higher, > 100 µg/mL
- Cc1ccc(NC(=S)N/N=C2\C(=O)Nc3ccc(OC(F)(F)F)cc32)cc1 — higher, > 100 µg/mL
- C=CCNC(=S)N/N=C1\C(=O)Nc2ccc(OC(F)(F)F)cc21 — higher, > 100 µg/mL
- CNC(=S)N/N=C1\C(=O)N(C)c2ccc(C)cc21 — higher, > 100 µg/mL
- C=CCNC(=S)N/N=C1\C(=O)N(CN2CCOCC2)c2ccc(OC(F)(F)F)cc21 — higher, > 100 µg/mL
- Cc1ccc2c(c1)/C(=N/NC(=S)Nc1ccccc1)C(=O)N2 — 2.5-fold lower, 1.43 µg/mL (≈ 4.62 µM)
- CN1C(=O)/C(=N\NC(=S)Nc2ccc(Cl)cc2)c2cc(OC(F)(F)F)ccc21 — higher, > 100 µg/mL
- CCNC(=S)N/N=C1\C(=O)N(C)c2ccc(OC(F)(F)F)cc21 — higher, > 100 µg/mL
- CCCCNC(=S)N/N=C1\C(=O)N(C)c2ccc(C)cc21 — higher, > 100 µg/mL
- CCNC(=S)N/N=C1\C(=O)Nc2ccc(C)cc21 — higher, > 100 µg/mL
- O=C1Nc2ccc(OC(F)(F)F)cc2/C1=N/NC(=S)Nc1ccc(Cl)cc1 — 2.3-fold lower, 1.52 µg/mL (≈ 3.67 µM)
- Cc1ccc2c(c1)/C(=N/NC(=S)Nc1ccc(Br)cc1)C(=O)N2 — higher, > 100 µg/mL
- CCNC(=S)N/N=C1\C(=O)N(C)c2ccc(C)cc21 — higher, > 100 µg/mL
- CCCCNC(=S)N/N=C1\C(=O)Nc2ccc(C)cc21 — 3.9-fold lower, 0.911 µg/mL (≈ 3.14 µM)
- Cc1ccc2c(c1)/C(=N/NC(=S)Nc1ccc(Cl)cc1)C(=O)N2C — higher, > 100 µg/mL
- CN1C(=O)/C(=N\NC(=S)Nc2ccc(Br)cc2)c2cc(OC(F)(F)F)ccc21 — higher, > 100 µg/mL
- Cc1ccc(NC(=S)N/N=C2\C(=O)N(CN3CCOCC3)c3ccc(OC(F)(F)F)cc32)cc1 — higher, > 100 µg/mL
- Cc1ccc2c(c1)/C(=N/NC(=S)Nc1cccc(Br)c1)C(=O)N2 — 2.4-fold lower, 1.49 µg/mL (≈ 3.83 µM)
- Cc1ccc2c(c1)/C(=N/NC(=S)Nc1ccc(F)cc1)C(=O)N2C — higher, > 100 µg/mL
- CN1C(=O)/C(=N\NC(=S)Nc2ccc([N+](=O)[O-])cc2)c2cc(OC(F)(F)F)ccc21 — higher, > 100 µg/mL
- Cc1ccc2c(c1)/C(=N/NC(=S)NCc1ccccc1)C(=O)N2C — higher, > 100 µg/mL
- C=CCNC(=S)N/N=C1\C(=O)N(C)c2ccc(OC(F)(F)F)cc21 — higher, > 100 µg/mL
- C=CCNC(=S)N/N=C1\C(=O)N(C)c2ccc(C)cc21 — higher, > 100 µg/mL
- Cc1ccc2c(c1)/C(=N/NC(=S)Nc1ccccc1Br)C(=O)N2C — higher, > 100 µg/mL
- O=C1/C(=N\NC(=S)NC2CCCCC2)c2cc(OC(F)(F)F)ccc2N1CN1CCOCC1 — 1.6-fold higher, 5.69 µg/mL (≈ 11.7 µM)
- Cc1ccc2c(c1)/C(=N/NC(=S)Nc1ccc([N+](=O)[O-])cc1)C(=O)N2 — higher, > 100 µg/mL
- Cc1ccc(NC(=S)N/N=C2\C(=O)N(C)c3ccc(C)cc32)cc1 — higher, > 100 µg/mL
- O=C1Nc2ccc(OC(F)(F)F)cc2/C1=N/NC(=S)Nc1ccc(F)cc1 — 2.3-fold lower, 1.55 µg/mL (≈ 3.88 µM)
- CNC(=S)N/N=C1\C(=O)N(C)c2ccc(OC(F)(F)F)cc21 — higher, > 100 µg/mL
- CCCCNC(=S)N/N=C1\C(=O)N(C)c2ccc(OC(F)(F)F)cc21 — higher, > 100 µg/mL
- CN1C(=O)/C(=N\NC(=S)NC2CCCCC2)c2cc(OC(F)(F)F)ccc21 — higher, > 100 µg/mL
- O=C1/C(=N\NC(=S)Nc2ccc(Br)cc2)c2cc(OC(F)(F)F)ccc2N1CN1CCOCC1 — within 1.5-fold, 3.03 µg/mL (≈ 5.43 µM)
- O=C1Nc2ccc(OC(F)(F)F)cc2/C1=N/NC(=S)Nc1ccc(Br)cc1 — 2.3-fold lower, 1.53 µg/mL (≈ 3.33 µM)
- Cc1ccc2c(c1)/C(=N/NC(=S)NCc1ccccc1)C(=O)N2 — higher, > 100 µg/mL
- Cc1ccc2c(c1)/C(=N/NC(=S)Nc1cccc(Br)c1)C(=O)N2C — higher, > 100 µg/mL
- Cc1ccc2c(c1)/C(=N/NC(=S)NC1CCCCC1)C(=O)N2C — higher, > 100 µg/mL
- CNC(=S)N/N=C1\C(=O)Nc2ccc(OC(F)(F)F)cc21 — higher, > 100 µg/mL
- O=C1/C(=N\NC(=S)Nc2ccc(Cl)cc2)c2cc(OC(F)(F)F)ccc2N1CN1CCOCC1 — within 1.5-fold, 3.04 µg/mL (≈ 5.92 µM)
- Cc1ccc2c(c1)/C(=N/NC(=S)Nc1ccc(Br)cc1)C(=O)N2C — higher, > 100 µg/mL
- O=C1/C(=N\NC(=S)Nc2ccc([N+](=O)[O-])cc2)c2cc(OC(F)(F)F)ccc2N1CN1CCOCC1 — higher, > 100 µg/mL
- Cc1ccc2c(c1)/C(=N/NC(=S)NC1CCCCC1)C(=O)N2 — 4.5-fold lower, 0.795 µg/mL (≈ 2.51 µM)
- Cc1ccc(NC(=S)N/N=C2\C(=O)N(C)c3ccc(OC(F)(F)F)cc32)cc1 — higher, > 100 µg/mL
- COc1ccc(NC(=S)N/N=C2\C(=O)Nc3ccc(OC(F)(F)F)cc32)cc1 — higher, > 100 µg/mL
- C=CCNC(=S)N/N=C1\C(=O)Nc2ccc(C)cc21 — higher, > 100 µg/mL
- CNC(=S)N/N=C1\C(=O)Nc2ccc(C)cc21 — higher, > 100 µg/mL
- COc1ccc(NC(=S)N/N=C2\C(=O)N(CN3CCOCC3)c3ccc(OC(F)(F)F)cc32)cc1 — higher, > 100 µg/mL
- CCNC(=S)N/N=C1\C(=O)Nc2ccc(OC(F)(F)F)cc21 — higher, > 100 µg/mL

test system: not listed separately; assay: Selectivity index, ratio of IC50 for african green monkey Vero cells to IC90 for Mycobacterium tuberculosis H37Rv; type: toxicity, cell-based; settings: read-out: Selectivity Index
Method in brief: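 SI = VERO cell IC50 / M. tuberculosis H37Rv MIC. VERO cells exposed 72 h at concentrations up to 10x the H37Rv MIC; viability by MTT (CellTiter 96); IC50 from dose-response curve fit. MIC from MABA against H37Rv in BACTEC 12B medium, 37 °C, 90% fluorescence reduction defining IC90.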

Point of comparison: `O=C1/C(=N\NC(=S)Nc2ccc(Br)cc2)c2cc(OC(F)(F)F)ccc2N1CN1CCOCC1`, selectivity ratio 2.46. Against it:
- Cc1ccc2c(c1)/C(=N/NC(=S)Nc1ccc(F)cc1)C(=O)N2 — lower, < 0.123
- CO[C@H]1/C=C/O[C@@]2(C)Oc3c(C)c(O)c4c(O)c(c(/C=N/N5CCN(C)CC5)c(O)c4c3C2=O)NC(=O)/C(C)=C\C=C\[C@H](C)[C@H](O)[C@@H](C)[C@@H](O)[C@@H](C)[C@H](OC(C)=O)[C@@H]1C [RIFAMPIN] — higher, > 800
- O=C1/C(=N\NC(=S)Nc2ccc(F)cc2)c2cc(OC(F)(F)F)ccc2N1CN1CCOCC1 — lower, 0.784
- Cc1ccc2c(c1)/C(=N/NC(=S)Nc1ccccc1)C(=O)N2 — lower, 0.742
- O=C1Nc2ccc(OC(F)(F)F)cc2/C1=N/NC(=S)Nc1ccc(Cl)cc1 — higher, 4.2
- CCCCNC(=S)N/N=C1\C(=O)Nc2ccc(C)cc21 — higher, 4.82
- Cc1ccc2c(c1)/C(=N/NC(=S)Nc1ccc(Cl)cc1)C(=O)N2 — higher, 3.46
- Cc1ccc2c(c1)/C(=N/NC(=S)Nc1cccc(Br)c1)C(=O)N2 — lower, 0.473
- O=C1/C(=N\NC(=S)NC2CCCCC2)c2cc(OC(F)(F)F)ccc2N1CN1CCOCC1 — higher, 4.12
- O=C1Nc2ccc(OC(F)(F)F)cc2/C1=N/NC(=S)Nc1ccc(F)cc1 — lower, 1.64
- O=C1Nc2ccc(OC(F)(F)F)cc2/C1=N/NC(=S)Nc1ccc(Br)cc1 — higher, 3.77
- O=C1/C(=N\NC(=S)Nc2ccc(Cl)cc2)c2cc(OC(F)(F)F)ccc2N1CN1CCOCC1 — higher, 3.19
- Cc1ccc2c(c1)/C(=N/NC(=S)NC1CCCCC1)C(=O)N2 — lower, 1.98
